ChEMBL document CHEMBL3352044, “Synthesis and structure-activity relationship studies of N-benzyl-2-phenylpyrimidin-4-amine derivatives as potent USP1/UAF1 deubiquitinase inhibitors with anticancer activity against nonsmall cell lung cancer” (J Med Chem, 2014)

test system: Liver microsome; experiment: Half life in rat liver microsomes in presence of NADPH; assay type: ADME
Method in brief: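 Rat liver microsomes with NADPH; half-life in minutes.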

| Compound | t1/2 [min] |
| --- | --- |
| [2H]C([2H])(Nc1nc(-c2ccccc2C([2H])(C([2H])([2H])[2H])C([2H])([2H])[2H])ncc1C)c1ccc(-n2ccnn2)cc1 | 13 |
| [2H]C([2H])([2H])C(c1ccccc1-c1ncc(C)c(NCc2ccc(-n3ccnn3)cc2)n1)C([2H])([2H])[2H] | 7.9 |
| [2H]C([2H])(Nc1nc(-c2ccccc2C(C)C)ncc1C)c1ccc(-n2ccnn2)cc1 | 12 |
| [2H]C([2H])([2H])C([2H])(c1ccccc1-c1ncc(C)c(NCc2ccc(-n3ccnn3)cc2)n1)C([2H])([2H])[2H] | 9.5 |

Continued, values first:

| t1/2 [min] | Compound |
| --- | --- |
| 22 | Cc1cnc(-c2ccccc2C(C)C)nc1NC(C)(C)c1ccc(-n2ccnn2)cc1 |
| 5.8 | Cc1cnc(-c2ccccc2C(C)C)nc1NCc1ccc(-c2cccnc2)cc1 |
| 5.1 | Cc1cnc(-c2ccccc2C2CCC2)nc1NCc1ccc(-n2ccnn2)cc1 |
| 6.2 | Cc1cnc(-c2ccccc2C2CC2)nc1NCc1ccc(-c2cccnc2)cc1 |
| 21 | Cc1cnc(-c2ccccc2C(F)F)nc1NCc1ccc(-n2ccnn2)cc1 |
| 10 | [2H]C([2H])([2H])C([2H])(c1ccccc1-c1ncc(C)c(NC(C)(C)c2ccc(-n3ccnn3)cc2)n1)C([2H])([2H])[2H] |

molecular target: Ubiquitin carboxyl-terminal hydrolase 1/WD repeat-containing protein 48 (Homo sapiens, UniProt O94782); experiment: Inhibition of human USP1/UAF1 using ubiquitin-rhodamine110 substrate by fluorescence assay
Sequence (O94782 whole entry): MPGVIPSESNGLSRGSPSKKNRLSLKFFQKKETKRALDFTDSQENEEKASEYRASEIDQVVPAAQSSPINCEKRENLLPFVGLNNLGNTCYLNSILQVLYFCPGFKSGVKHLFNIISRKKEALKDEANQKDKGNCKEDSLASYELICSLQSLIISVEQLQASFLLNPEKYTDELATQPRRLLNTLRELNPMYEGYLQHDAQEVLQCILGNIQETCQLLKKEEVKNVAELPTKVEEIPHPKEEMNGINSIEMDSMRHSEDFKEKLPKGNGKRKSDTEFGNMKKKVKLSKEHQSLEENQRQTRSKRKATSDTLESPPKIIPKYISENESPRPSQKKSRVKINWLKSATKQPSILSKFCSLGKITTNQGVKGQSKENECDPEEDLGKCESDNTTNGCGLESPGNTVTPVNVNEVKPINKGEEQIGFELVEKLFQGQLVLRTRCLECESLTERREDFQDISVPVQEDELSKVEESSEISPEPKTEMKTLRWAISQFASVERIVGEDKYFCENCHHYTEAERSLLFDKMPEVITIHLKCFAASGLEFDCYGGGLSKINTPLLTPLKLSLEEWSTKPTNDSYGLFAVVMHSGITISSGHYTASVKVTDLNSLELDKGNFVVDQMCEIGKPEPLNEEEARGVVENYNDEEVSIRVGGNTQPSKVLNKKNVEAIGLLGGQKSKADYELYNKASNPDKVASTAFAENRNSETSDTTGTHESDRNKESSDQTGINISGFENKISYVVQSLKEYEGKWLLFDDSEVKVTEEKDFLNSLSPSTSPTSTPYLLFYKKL
Sequence (Q8TAF3 whole entry, further chain): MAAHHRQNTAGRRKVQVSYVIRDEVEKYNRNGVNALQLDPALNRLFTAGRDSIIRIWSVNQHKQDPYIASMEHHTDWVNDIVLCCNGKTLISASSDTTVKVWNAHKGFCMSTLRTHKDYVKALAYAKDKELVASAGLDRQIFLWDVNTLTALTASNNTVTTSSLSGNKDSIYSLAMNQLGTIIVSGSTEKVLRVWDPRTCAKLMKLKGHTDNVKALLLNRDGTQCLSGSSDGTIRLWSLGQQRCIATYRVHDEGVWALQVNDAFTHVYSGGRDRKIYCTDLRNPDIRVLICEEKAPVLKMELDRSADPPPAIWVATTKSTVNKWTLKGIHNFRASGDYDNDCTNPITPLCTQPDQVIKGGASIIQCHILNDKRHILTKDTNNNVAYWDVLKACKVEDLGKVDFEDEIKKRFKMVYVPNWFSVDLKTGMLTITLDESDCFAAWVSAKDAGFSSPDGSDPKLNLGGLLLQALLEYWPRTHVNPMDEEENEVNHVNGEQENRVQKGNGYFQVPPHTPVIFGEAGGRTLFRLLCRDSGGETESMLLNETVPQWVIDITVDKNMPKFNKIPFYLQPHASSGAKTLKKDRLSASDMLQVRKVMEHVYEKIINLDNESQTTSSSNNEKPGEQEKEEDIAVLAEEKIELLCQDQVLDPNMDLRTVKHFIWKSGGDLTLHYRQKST

| Compound | IC50 [nM] |
| --- | --- |
| FC(F)(F)c1ccccc1-c1nc(NCc2ccc(-c3ccc(Cl)cc3)cc2)c2ccccc2n1 | 3600 |
| FC(F)(F)c1cc(-c2ccc(CNc3nc(-c4ccccc4C(F)(F)F)nc4ccccc34)cc2)ccn1 | 4900 |
| Cc1cnc(-c2ccccc2C(C)C)nc1NCc1cccnc1 | 1300 |
| CC(=O)c1ccccc1-c1ncc(C)c(NCc2ccc(-c3cccnc3)cc2)n1 | 8700 |
| Cc1ccc(CNc2nc(-c3ccccc3C(F)(F)F)nc3ccccc23)s1 | 5100 |
| CC(C)c1ccccc1-c1nc2c(c(NCc3ccc(-c4cccnc4)cc3)n1)CNC2 | 2900 |
| FC(F)(F)c1ccccc1-c1nc(NCc2ccc(Cl)c(Cl)c2)c2ccccc2n1 | 10400 |
| Brc1ccccc1-c1nc(NCc2ccc(-c3cccnc3)cc2)c2ccccc2n1 | 1600 |
| FC(F)c1ccccc1-c1nc(NCc2ccc(-c3cccnc3)cc2)c2ccccc2n1 | 1400 |
| FC(F)(F)c1ccccc1-c1nc(NCc2ccc(-c3ccc(Cl)c(Cl)c3)cc2)c2ccccc2n1 | 2200 |
| FC(F)(F)c1ccccc1-c1nc(NCc2ccc(-c3ccncc3)cc2)c2ccccc2n1 | 1900 |
| FC(F)(F)c1ccc(CNc2nc(-c3ccccc3C(F)(F)F)nc3ccccc23)cc1 | 8900 |
| FC(F)(F)c1ccccc1-c1nc(NCc2ccc(-c3cccc(Cl)c3)cc2)c2ccccc2n1 | 2700 |
| FC(F)(F)c1ccccc1-c1nc(NCc2ccc(-c3ccccc3)cc2)c2ccccc2n1 | 3700 |
| FC(F)(F)c1ccccc1-c1nc(NCc2ccc(Cl)cc2)c2ccccc2n1 | 4800 |
| Fc1ccc(CNc2nc(-c3ccccc3C(F)(F)F)nc3ccccc23)cc1 | 3400 |
| FC(F)(F)c1ccccc1-c1nc(NCc2ccc(N3CCOCC3)cc2)c2ccccc2n1 | 10400 |

| Compound | IC50 [nM] |
| --- | --- |
| Cc1cnc(-c2ccccc2C(C)C)nc1NCc1ccc(-c2nnn[nH]2)cc1 | 5900 |
| FC(F)(F)c1ccccc1-c1nc(NCC#Cc2cccnc2)c2ccccc2n1 | 8900 |
| Fc1ccccc1-c1nc(NCc2ccc(-c3cccnc3)cc2)c2ccccc2n1 | 6500 |
| FC(F)(F)c1ccccc1-c1nc(NCc2ccc3c(c2)OCO3)c2ccccc2n1 | 8400 |
| FC(F)(F)c1ccccc1-c1nc(NCc2ccccc2)c2ccccc2n1 | 3100 |
| Cc1cnc(-c2ccccc2C(C)O)nc1NCc1ccc(-c2cccnc2)cc1 (stereo not given) | 2000 |
| O=[N+]([O-])c1ccccc1-c1nc(NCc2ccc(-c3cccnc3)cc2)c2ccccc2n1 | 7800 |
| Cc1cccc(C(CO)Nc2nc(-c3ccccc3C(C)C)ncc2C)c1 (stereo not given) | 21000 |
| Cc1cnc(-c2ccccc2C(C)C)nc1NCC1CN(c2cccnc2)C1 | 21700 |
| FC(F)(F)c1ccccc1-c1nc(NCc2ccc(-c3cncnc3)cc2)c2ccccc2n1 | 3000 |
| COc1ccc(CNc2nc(-c3ccccc3C(F)(F)F)nc3ccccc23)cc1 | 6200 |
| Cc1cnc(-c2ccccc2CO)nc1NCc1ccc(-c2cccnc2)cc1 | 10500 |
| Cc1cnc(-c2ccccc2C(C)C)nc1NCC1CCN(C2COC2)CC1 | 13600 |
| Clc1ccccc1-c1nc(NCc2ccc(-c3cccnc3)cc2)c2ccccc2n1 | 2100 |
| N#Cc1ccc(CNc2nc(-c3ccccc3C(F)(F)F)nc3ccccc23)cc1 | 5700 |
| FC(F)(F)c1ccccc1-c1nc(NCc2ccc(C3CCCCC3)cc2)c2ccccc2n1 | 9800 |

Continued, values first:

| IC50 [nM] | Compound |
| --- | --- |
| 940 | COc1ccccc1-c1nc(NCc2ccc(-c3cccnc3)cc2)c2ccccc2n1 |
| 190 | CC(C)c1ccccc1-c1ncc(N(C)C)c(NCc2ccc(-c3cccnc3)cc2)n1 |
| 1100 | Cc1ccccc1-c1nc(NCc2ccc(-c3cccnc3)cc2)c2ccccc2n1 |
| 280 | CC(C)c1ccccc1-c1nc(NCc2ccc(-c3cccnc3)cc2)c2ccsc2n1 |
| 270 | Cc1cnc(-c2ccccc2C(C)C)nc1NCc1cccs1 |
| 120 | CC(C)c1ccccc1-c1nc(NCc2ccc(-c3cccnc3)cc2)c2nc[nH]c2n1 |
| 120 | Cc1nc(-c2ccccc2C(C)C)nc(NCc2ccc(-c3cccnc3)cc2)c1C |
| 80 | Cc1cnc(-c2ccccc2C(C)C)nc1NCc1ccc(-c2ccc(F)nc2)cc1 |
| 320 | Cc1cnc(-c2ccccc2C(C)C)nc1NCc1ccc(-c2ccnc(C(F)(F)F)c2)cc1 |
| 210 | Cc1cc(NCc2ccc(-c3cccnc3)cc2)nc(-c2ccccc2C(C)C)n1 |
| 150 | CC(C)c1ccccc1-c1nccc(NCc2ccc(-c3cccnc3)cc2)n1 |
| 110 | CSc1cnc(-c2ccccc2C(C)C)nc1NCc1ccc(-c2cccnc2)cc1 |
| 590 | Cc1cnc(-c2ccccc2C(C)C)nc1NC(C)(C)c1ccc(-n2ccnn2)cc1 |
| 160 | CC(C)c1ccccc1-c1nc2c(c(NCc3ccc(-c4cccnc4)cc3)n1)CCC2 |
| 260 | CC(C)c1ccccc1-c1nc(NCc2ccc(-c3cccnc3)cc2)c2cccn2n1 |
| 110 | CC(C)c1ccccc1-c1ncc(F)c(NCc2ccc(-c3cccnc3)cc2)n1 |

| IC50 [nM] | Compound |
| --- | --- |
| 800 | Cc1cnc(-c2ccccc2C(C)C)nc1NCC1CCN(c2cccnc2)C1 (stereo not given) |
| 1100 | FC(F)(F)c1ccccc1-c1nc(NCc2ccc(-c3cccnc3)cc2)c2ccccc2n1 |
| 70 | Cc1cnc(-c2ccccc2C(C)C)nc1NCc1ccc(-c2cccnc2)cc1 |
| 110 | CC(C)c1ccccc1-c1nc(NCc2ccc(-c3cccnc3)cc2)c2sccc2n1 |
| 180 | Cc1cnc(-c2ccccc2C2CCC2)nc1NCc1ccc(-n2ccnn2)cc1 |
| 180 | CC(C)c1ccccc1-c1nc(NCc2ccc(-c3cccnc3)cc2)c2ccccc2n1 |
| 180 | Cc1cnc(-c2ccccc2C2CC2)nc1NCc1ccc(-c2cccnc2)cc1 |
| 820 | Cc1cnc(-c2ccccc2C(F)F)nc1NCc1ccc(-n2ccnn2)cc1 |
| 780 | CCc1ccccc1-c1nc(NCc2ccc(-c3cccnc3)cc2)c2ccccc2n1 |
| 50 | Cc1ccc(-c2ccc(CNc3nc(-c4ccccc4C(C)C)ncc3C)cc2)cn1 |
| 310 | CC(C)c1ccccc1-c1ncc(N)c(NCc2ccc(-c3cccnc3)cc2)n1 |
| 760 | [2H]C([2H])([2H])C([2H])(c1ccccc1-c1ncc(C)c(NC(C)(C)c2ccc(-n3ccnn3)cc2)n1)C([2H])([2H])[2H] |
| 130 | Cc1cccc(CNc2nc(-c3ccccc3C(C)C)ncc2C)c1 |
| 90 | Cc1ccc(N2CCC(CNc3nc(-c4ccccc4C(C)C)ncc3C)CC2)cn1 |
| 140 | Cc1cnc(-c2ccccc2C(C)C)nc1NCC1CCN(c2cnccn2)CC1 |
| 860 | CC(C)c1ccccc1-c1nc2c(c(NCc3ccc(-c4cccnc4)cc3)n1)CCNC2 |
